Measured values: PMC3684861 (European journal of nuclear medicine and molecular imaging, 2011)

Tests used:
[1] = cited from earlier work
[2] = tested on: EMT6 and EMT6Ar1.0 tumour sections (Pgp); assay: In vitro autoradiography on tumour sections; assay type: binding, mouse; settings: for binding in EMT6Ar1.0 tumours compared to EMT6 tumours: radiotracer alone, 30 min incubation, 10 μm tumour slices
Outline: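 Frozen tumours from imaged mice were cut into 10 μm cryostat sections at −12°C, with 3 consecutive sections. Sections were thawed, preincubated in PBS, then incubated 30 min with ¹¹C-labelled Pgp radiotracer (about 20 MBq), alone or with unlabelled inhibitor (10 μM). They were washed in 20% (v/v) ethanol/PBS and distilled water, air-dried, exposed to a phosphor screen and scanned at 600 dpi.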

[3] = tested on: Pgp at the BBB (whole brain); assay: Small-animal PET, whole brain as reference region for Pgp modulation at the BBB; assay type: in vivo, mouse; settings: for tumoural activity uptake relative to brain activity uptake: scan 1, before unlabelled tariquidar; for brain AUC0-60 in scan 2 relative to scan 1: whole brain, scan 2 at 2 h after unlabelled tariquidar 15 mg/kg i.v.
[4] = tested on: Pgp overexpressing EMT6Ar1.0 tumours; assay type: in vivo, mouse
EMT6 tumours [5] = assay type: in vivo, mouse; settings: scan 2, 2 h after unlabelled tariquidar 15 mg/kg i.v.
EMT6Ar1.0 tumours = assay: Static [18F]FDG PET, EMT6Ar1.0 tumours; assay type: in vivo, mouse; settings: 10 min static PET scan at 60 min after injection
Outline: (§1)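 Female athymic NMRI-Foxn1^nu mice (6-8 weeks) had EMT6 and EMT6Ar1.0 cells (3-5 × 10⁵) injected subcutaneously into opposite upper flanks. At about 130 mm³ tumour size, mice (n=7) under isoflurane at about 37°C received [¹⁸F]FDG (6±3 MBq) i.v. A 10 min static microPET scan was taken at 60 min. Tumour ROIs were outlined manually, with SUV = (radioactivity/cm³ ÷ injected radioactivity) × body weight.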

EMT6 tumours [6] = assay: Static [18F]FDG PET, EMT6 tumours; assay type: in vivo, mouse; settings: 10 min static PET scan at 60 min after injection
Outline: as §1

EMT6Ar1.0 cells = assay: In vitro cytotoxicity assay, EMT6Ar1.0 cells; assay type: cell-based, mouse; settings: tariquidar ≥0.1 μM, 48 h, culture medium containing doxorubicin
Outline: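 The Pgp-overexpressing line was derived from EMT6 cells by culture under increasing doxorubicin concentrations and kept at 37°C, 5% CO₂. Cells were exposed to increasing test compound concentrations (0.01 to 10 μM) in their own culture medium for 48 h. Survival was expressed relative to control cells.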

EMT6 cells = assay: In vitro cytotoxicity assay, EMT6 cells; assay type: cell-based, mouse; settings: tariquidar 0.01 to 10 μM, 48 h
Outline: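 EMT6 cells were grown as monolayers in Waymouth's MB 752/1 with 2.4 mM L-glutamine, 15% heat-inactivated FBS and penicillin/streptomycin at 37°C, 5% CO₂. Cells were exposed to increasing test compound concentrations (0.01 to 10 μM) in their culture medium for 48 h. Survival was expressed relative to control cells.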

[7] = cited from earlier work; remark: listed apart in the source
Pgp at the BBB = settings: tariquidar dose 15 mg/kg; cited from earlier work

Molecule | metabolism in vivo [1] | binding in EMT6Ar1.0 tumours compared to EMT6 tumours [2] [times] | tumoural activity uptake relative to brain activity uptake [3] [times] | brain AUC0-60 in scan 2 relative to scan 1 [3] [times] | other results
4-[^18F]fluoropaclitaxel [reference compound] | extensively metabolised |  |  |  | 
COc1ccc(CCN([11CH3])CCC[C@](C#N)(c2ccc(OC)c(OC)c2)C(C)C)cc1OC [(R)-[^11C]verapamil, reference compound] |  | 1.3 |  |  | radiotracer binding after co-incubation ([2]; both tumours, co-incubation with unlabelled tariquidar, elacridar or verapamil (10 μM)): no significant reduction
COc1cc2c(cc1OC)CN(CCc1ccc(NC(=O)c3cccc4c(=O)c5cccc(OC)c5[nH]c34)cc1)CC2 [[^11C]elacridar] | hardly metabolised | 2.1 | 2 to 3 | 3.5±0.4 | 
COc1cc2c(cc1OC)CN(CCc1ccc(NC(=O)c3cc(OC)c(OC)cc3NC(=O)c3cnc4ccccc4c3)cc1)CC2 [[^11C]tariquidar] | hardly metabolised | 4.3 | 2 to 3 | 2.4±0.3 | higher retention in EMT6Ar1.0 tumours than in EMT6 tumours ([4]; PET, AUC0-60): 50%; mean AUC0-60±SD of tumour time-activity curve (SUV) ([4]; scan 2, 2 h after unlabelled tariquidar 15 mg/kg i.v., EMT6Ar1.0 tumours): 45.6 ± 4.8 min; mean AUC0-60±SD of tumour time-activity curve (SUV) (EMT6 tumours [5]): 31.7 ± 7.9 min
OC[C@H]1OC(O)[C@H]([18F])[C@@H](O)[C@@H]1O (some centres unmarked) [[^18F]FDG] |  |  |  |  | mean tumoural SUV±SD (EMT6Ar1.0 tumours): 2.45±0.75; mean tumoural SUV±SD (EMT6 tumours [6]): 1.86±0.49
COc1cc2c(cc1OC)CN(CCc1ccc(NC(=O)c3cc(OC)c(OC)cc3NC(=O)c3cnc4ccccc4c3)cc1)CC2 [tariquidar, Tariquidar dimesylate] |  |  |  |  | cell survival rate (EMT6Ar1.0 cells): < 5 % of control cells; effect on cell survival (EMT6 cells): no effect; terminal elimination half-life [7]: 26 h; inhibition of Pgp at the BBB (Pgp at the BBB): complete inhibition
